Measured values reported in ChEMBL document CHEMBL4392836, “Second-generation aryl isonitrile compounds targeting multidrug-resistant Staphylococcus aureus” (Bioorg Med Chem, 2019).
≈ marks a conversion by molar mass, not a printed value.

Tests used:
Staphylococcus aureus [1] = assay: Antibacterial activity against methicillin-resistant Staphylococcus aureus NRS123 USA400 after 18 to 24 hrs by broth microdilution assay; type: functional
Procedure, shortened: (§1)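 CLSI broth microdilution with modifications. Bacteria cultured in TSB and exposed to compounds or control antibiotics in triplicate. Plates incubated aerobically at 37 °C for 18–24 h. MIC is the lowest concentration preventing visible growth.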

Acinetobacter baumannii [2] = assay: Antibacterial activity against Acinetobacter baumannii BAA1605 after 18 to 24 hrs by broth microdilution assay; type: functional
Procedure, shortened: (§2)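 Broth microdilution MIC per CLSI guidelines with modifications. Bacteria grown in TSB and exposed to compounds or control antibiotics in triplicate. Plates incubated aerobically at 37 °C for 18–24 h. MIC taken as the lowest concentration with no visible growth.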

Enterobacter cloacae [3] = assay: Antibacterial activity against Enterobacter cloacae BAA1134 after 18 to 24 hrs by broth microdilution assay; type: functional; procedure, shortened: as §2
Klebsiella pneumoniae [4] = assay: Antibacterial activity against Klebsiella pneumoniae ATCC BAA-1705 after 18 to 24 hrs by broth microdilution assay; type: functional; procedure, shortened: as §2
Pseudomonas aeruginosa [5] = assay: Antibacterial activity against Pseudomonas aeruginosa ATCC 15442 after 18 to 24 hrs by broth microdilution assay; type: functional; procedure, shortened: as §2
Acinetobacter baumannii [6] = assay: Antibacterial activity against Acinetobacter baumannii BAA1605 after 18 to 24 hrs in presence of colistin by broth microdilution assay; type: functional
Procedure, shortened: (§3)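 To permeabilize the outer membrane, CLSI broth microdilution in TSB (triplicate) was run with subinhibitory colistin: ¼ × MIC for A. baumannii, E. cloacae and E. coli strains, and P. aeruginosa; ½ × MIC for K. pneumoniae. Plates incubated aerobically at 37 °C for 18–24 h. MIC taken as the lowest concentration with no visible growth.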

Enterobacter cloacae [7] = assay: Antibacterial activity against Enterobacter cloacae BAA1134 after 18 to 24 hrs in presence of colistin by broth microdilution assay; type: functional; procedure, shortened: as §3
Klebsiella pneumoniae [8] = assay: Antibacterial activity against Klebsiella pneumoniae ATCC BAA-1705 after 18 to 24 hrs in presence of colistin by broth microdilution assay; type: functional; procedure, shortened: as §3
Pseudomonas aeruginosa [9] = assay: Antibacterial activity against Pseudomonas aeruginosa ATCC 15442 after 18 to 24 hrs in presence of colistin by broth microdilution assay; type: functional; procedure, shortened: as §3
Escherichia coli [10] = assay: Antibacterial activity against Escherichia coli BW25113 after 18 to 24 hrs in absence of colistin by broth microdilution method; type: functional; procedure, shortened: as §2
Escherichia coli [11] = assay: Antibacterial activity against Escherichia coli BW25113 after 18 to 24 hrs in presence of colistin by broth microdilution method; type: functional; procedure, shortened: as §3
Escherichia coli [12] = assay: Antibacterial activity against AcrAB-TolC deficient Escherichia coli […] after 18 to 24 hrs in absence of colistin by broth microdilution method; type: functional; procedure, shortened: as §2
Escherichia coli [13] = assay: Antibacterial activity against AcrAB-TolC deficient Escherichia coli […] after 18 to 24 hrs in presence of colistin by broth microdilution method; type: functional; procedure, shortened: as §3
Staphylococcus aureus [14] = assay: Antibacterial activity against methicillin-resistant Staphylococcus aureus USA300 infected in Balb/c mouse assessed as reduction in bacterial burden in wounded skin area at 2% administered topically twice daily for 5 consecutive days measured 12 hrs post last dose relative to control; type: functional; set-up: scale not given: the % may be the effect or the level left
Procedure, shortened: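 Eight-week-old female Balb/c mice (n = 5 per group) received an intradermal injection of 40 μL of 1.32 × 10⁹ CFU/mL MRSA USA300. From abscess formation (~48 h), a 2% suspension in petroleum jelly was applied topically twice daily for 5 days, with a vehicle-only group. Mice were euthanized 12 h after the last dose. Wounds were homogenized in PBS, serially diluted and plated on mannitol salt agar (≥16 h, 37 °C). CFU reduction was calculated against vehicle.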

Mus musculus = assay: Induction of inflammation in wounded skin area of Balb/c mouse infected with methicillin-resistant Staphylococcus aureus USA300 at 2% administered topically twice daily for 5 consecutive days measured 4 times daily during compound dosing; type: organism-based; details: in vivo, topical_or_ocular
Procedure, shortened: (§4)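 Female Balb/c mice with intradermal MRSA USA300 abscesses were treated topically twice daily for 5 days with a 2% suspension in petroleum jelly, alongside a vehicle group. Mice were checked at least four times daily during infection and treatment for adverse reactions. Wounds were examined for inflammation and toxicity.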

[15] = Toxicity in wounded skin area of Balb/c mouse infected with methicillin-resistant Staphylococcus aureus USA300 at 2% administered topically twice daily for 5 consecutive days measured 4 times daily during compound dosing; details: in vivo, topical_or_ocular; procedure, shortened: as §4
Staphylococcus aureus [16] = assay: Antibacterial activity against methicillin-sensitive Staphylococcus aureus NRS107 after 18 to 24 hrs by broth microdilution assay; type: functional; procedure, shortened: as §1
Staphylococcus aureus [17] = assay: Antibacterial activity against methicillin-resistant Staphylococcus aureus NRS119 after 18 to 24 hrs by broth microdilution assay; type: functional; procedure, shortened: as §1
Staphylococcus aureus [18] = assay: Antibacterial activity against methicillin-resistant Staphylococcus aureus USA300 NRS384 after 18 to 24 hrs by broth microdilution assay; type: functional; procedure, shortened: as §1
Staphylococcus aureus [19] = assay: Antibacterial activity against methicillin-resistant Staphylococcus aureus NRS385 USA500 after 18 to 24 hrs by broth microdilution assay; type: functional; procedure, shortened: as §1
Staphylococcus aureus [20] = assay: Antibacterial activity against vancomycin-resistant Staphylococcus aureus VRS10 after 18 to 24 hrs by broth microdilution assay; type: functional; procedure, shortened: as §1
Staphylococcus aureus [21] = assay: Antibacterial activity against vancomycin-resistant Staphylococcus aureus VRS11a after 18 to 24 hrs by broth microdilution assay; type: functional; procedure, shortened: as §1
[22] = test system: Staphylococcus epidermidis; assay: Antibacterial activity against methicillin-resistant Staphylococcus epidermidis NRS101 after 18 to 24 hrs by broth microdilution assay; type: functional; procedure, shortened: as §1
Streptococcus pneumoniae = assay: Antibacterial activity against penicillin-resistant Streptococcus pneumoniae ATCC 700677 after 18 to 24 hrs by broth microdilution assay; type: functional
Procedure, shortened: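 CLSI broth microdilution with modifications. Bacteria exposed to compounds in triplicate and incubated at 37 °C with 5% CO₂ for 18–24 h. MIC is the lowest concentration preventing visible growth.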

Enterococcus faecium = assay: Antibacterial activity against vancomycin-resistant Enterococcus faecium ATCC 700221 after 18 to 24 hrs by broth microdilution assay; type: functional
Procedure, shortened: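 Broth microdilution per CLSI with modifications. Cultured in BHI and exposed to compounds in triplicate. Incubated aerobically at 37 °C for 18–24 h. MIC read as the lowest concentration with no visible growth.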

[23] = Cmax in human at 625 mg, po; type: ADME; set-up: dose 625 mg, route oral; details: in vivo
[24] = Tmax in human at 625 mg, po; type: ADME; details: in vivo
[25] = Cmax in human at 625 mg, iv; type: ADME; set-up: dose 625 mg, route intravenous; details: in vivo
[26] = Tmax in human at 625 mg, iv; type: ADME; details: in vivo
[27] = Clearance in human at 625 mg, iv; type: ADME; details: in vivo
clinical = details: human, in vivo, iv, 625 mg

## N#Cc1ccc(CCc2ccncc2)cc1
Staphylococcus aureus [1]
  MIC: 64 µM (≈ 13.3 µg/mL)

## N#Cc1ccc(CCc2cccc(C#N)c2)cc1
Staphylococcus aureus [1]
  MIC: 32 µM (≈ 7.43 µg/mL)

## N#Cc1ccc(/C=C/c2ccc(C(F)(F)F)cc2)cc1
Staphylococcus aureus [1]
  MIC: 32 µM (≈ 8.74 µg/mL)

## COc1ccc(/C=C/c2ccc(C#N)cc2)cc1
Staphylococcus aureus [1]
  MIC: 32 µM (≈ 7.53 µg/mL)

## N#Cc1ccc(CCc2ccccn2)cc1
Staphylococcus aureus [1]
  MIC: > 64 µM

## N#Cc1ccc(/C=C/c2ccccc2C#N)cc1
Staphylococcus aureus [1]
  MIC: 16 µM (≈ 3.68 µg/mL)

## N#Cc1ccc(CCc2ccccc2C#N)cc1
Staphylococcus aureus [1]
  MIC: > 64 µM

## N#Cc1ccc(CCC2CCNc3ccccc32)cc1 (stereo not given)
Staphylococcus aureus [1]
  MIC: 32 µM (≈ 8.4 µg/mL)

## CC[C@H]1OC(=O)[C@H](C)[C@@H](O[C@H]2C[C@@](C)(OC)[C@@H](O)[C@H](C)O2)[C@H](C)[C@@H](O[C@@H]2O[C@H](C)C[C@H](N(C)C)[C@H]2O)[C@](C)(O)C[C@@H](C)C(=O)[C@H](C)[C@@H](O)[C@]1(C)O [ERYTHROMYCIN]
Acinetobacter baumannii [2]
  MIC: 16 µM (≈ 11.7 µg/mL)
Enterobacter cloacae [3]
  MIC: > 64 µM
Klebsiella pneumoniae [4]
  MIC: > 64 µM
Pseudomonas aeruginosa [5]
  MIC: > 64 µM
Acinetobacter baumannii [6]
  MIC: 4 µM
Enterobacter cloacae [7]
  MIC: 1 µM
Klebsiella pneumoniae [8]
  MIC: 16 µM
Pseudomonas aeruginosa [9]
  MIC: 4 µM
Escherichia coli [10]
  MIC: 64 µM (≈ 47 µg/mL)
Escherichia coli [11]
  MIC: 1 µM
Escherichia coli [12]
  MIC: 2 µM (≈ 1.47 µg/mL)
Escherichia coli [13]
  MIC: 0.5 µM

## CC(=O)O[C@H]1C[C@@]2(C)[C@@H](C[C@@H](O)[C@H]3[C@@]4(C)CC[C@@H](O)[C@@H](C)[C@@H]4CC[C@@]32C)/C1=C(\CCC=C(C)C)C(=O)O [FUSIDIC ACID]
Staphylococcus aureus [14]
  Activity: 77.78%
Mus musculus
  Activity: Non-Toxic
[15]
  Activity: Non-Toxic

## CC(=O)NC[C@H]1CN(c2ccc(N3CCOCC3)c(F)c2)C(=O)O1 [LINEZOLID]
Staphylococcus aureus [1]
  MIC: 1 µM (≈ 0.337 µg/mL)
Staphylococcus aureus [16]
  MIC: 2 µM (≈ 0.675 µg/mL)
Staphylococcus aureus [17]
  MIC: 32 µM (≈ 10.8 µg/mL)
Staphylococcus aureus [18]
  MIC: 2 µM (≈ 0.675 µg/mL)
Staphylococcus aureus [19]
  MIC: 4 µM (≈ 1.35 µg/mL)
Staphylococcus aureus [20]
  MIC: 2 µM (≈ 0.675 µg/mL)
Staphylococcus aureus [21]
  MIC: 2 µM (≈ 0.675 µg/mL)
[22]
  MIC: 2 µM (≈ 0.675 µg/mL)
Streptococcus pneumoniae
  MIC: 2 µM (≈ 0.675 µg/mL)
Enterococcus faecium
  MIC: 0.5 µM (≈ 0.169 µg/mL)
Acinetobacter baumannii [2]
  MIC: > 64 µM
Enterobacter cloacae [3]
  MIC: > 64 µM
Klebsiella pneumoniae [4]
  MIC: > 64 µM
Pseudomonas aeruginosa [5]
  MIC: > 64 µM
Acinetobacter baumannii [6]
  MIC: > 64 µM
Enterobacter cloacae [7]
  MIC: 16 µM
Klebsiella pneumoniae [8]
  MIC: > 64 µM
Pseudomonas aeruginosa [9]
  MIC: > 64 µM
Escherichia coli [10]
  MIC: > 64 µM
Escherichia coli [11]
  MIC: > 64 µM
Escherichia coli [12]
  MIC: 16 µM (≈ 5.4 µg/mL)
Escherichia coli [13]
  MIC: 16 µM
[23]
  Cmax: 12700 ng/mL
[24]
  Tmax: 1.33 h
[25]
  Cmax: 13400 ng/mL
[26]
  Tmax: 0.5 h
[27]
  clearance: 1.74 mL/min/kg
clinical
  half-life: 4.4 h

## CN[C@H](CC(C)C)C(=O)N[C@H]1C(=O)N[C@@H](CC(N)=O)C(=O)N[C@H]2C(=O)N[C@H]3C(=O)N[C@H](C(=O)N[C@H](C(=O)O)c4cc(O)cc(O)c4-c4cc3ccc4O)[C@H](O)c3ccc(c(Cl)c3)Oc3cc2cc(c3O[C@@H]2O[C@H](CO)[C@@H](O)[C@H](O)[C@H]2O[C@H]2C[C@](C)(N)[C@H](O)[C@H](C)O2)Oc2ccc(cc2Cl)[C@H]1O [VANCOMYCIN]
Staphylococcus aureus [1]
  MIC: 1 µM (≈ 1.45 µg/mL)
Staphylococcus aureus [16]
  MIC: 1 µM (≈ 1.45 µg/mL)
Staphylococcus aureus [17]
  MIC: 1 µM (≈ 1.45 µg/mL)
Staphylococcus aureus [18]
  MIC: 1 µM (≈ 1.45 µg/mL)
Staphylococcus aureus [19]
  MIC: 1 µM (≈ 1.45 µg/mL)
Staphylococcus aureus [20]
  MIC: > 64 µM
Staphylococcus aureus [21]
  MIC: > 64 µM
[22]
  MIC: 4 µM (≈ 5.8 µg/mL)
Streptococcus pneumoniae
  MIC: 1 µM (≈ 1.45 µg/mL)
Enterococcus faecium
  MIC: > 64 µM
Acinetobacter baumannii [2]
  MIC: 32 µM (≈ 46.4 µg/mL)
Enterobacter cloacae [3]
  MIC: > 64 µM
Klebsiella pneumoniae [4]
  MIC: > 64 µM
Pseudomonas aeruginosa [5]
  MIC: > 64 µM
